Molecules are shown by their SMILES. pEC50: −log10 of the molar value.

The record followed here is ChEMBL document CHEMBL1142722, “Discovery and selection of TMC114, a next generation HIV-1 protease inhibitor” (J Med Chem, 2005).

Data set [1] deals with Human immunodeficiency virus 1. Description: Effective concentration of against HIV Wild Type (IIIB) strain. It counts as functional, organism-based. The following applies: for pEC50: Human immunodeficiency virus 1. Put shortly: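 Wild-type HIV-1 IIIB was tested in MT-4 cells by MTT colorimetric CPE assay. Compound was serially diluted, with virus at 200-250 CCID50/well and 30 000 cells/well. […] Mock-infected cultures were run in parallel for cytotoxicity.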

Data set [2] deals with Human immunodeficiency virus 1. The experiment in a line: Effective concentration against PI-Resistant HIV strain (M1). It counts as functional, organism-based. The essentials: (§1)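 MTT cytopathic-effect assay in MT-4 cells infected with recombinant HIV carrying clinical-isolate-derived protease and RT sequences in an HXB2-derived backbone. Inoculum 200-250 CCID50/well, 30 000 cells/well, compound over a concentration range. Incubation 5 days at 37 °C, 5% CO2. […] Cytotoxicity run in parallel on mock-infected cells.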

In data set [3] the test system is Human immunodeficiency virus 1. The experiment in a line: Effective concentration as average activity on mutant HIV panel (AVMUT). As to conditions: for pEC50: Human immunodeficiency virus 1. It counts as functional, organism-based. Put shortly:
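Mean pEC50 across the panel of PI-resistant recombinant clinical-isolate strains. Each strain was tested by MTT CPE assay in MT-4 cells at 200-250 CCID50/well and 30 000 cells/well, read after 5 days at 37 °C, 5% CO2.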

For data set [4], the system named is Human immunodeficiency virus 1. The experiment in a line: Effective concentration against PI-Resistant HIV strain (M3). It counts as functional, organism-based. As to conditions: for pEC50: Human immunodeficiency virus 1. Put shortly:
as §1

Data set [5] has as its system Human immunodeficiency virus 1. The experiment in a line: Effective concentration against PI-Resistant HIV strain (M5). It counts as functional, organism-based. The following applies: for pEC50: Human immunodeficiency virus 1. The essentials:
as §1

The test system of data set [6] is Human immunodeficiency virus 1. Description: Effective concentration against PI-Resistant HIV strain (M2). It counts as functional, organism-based. As to conditions: for pEC50: Human immunodeficiency virus 1. Put shortly:
as §1

Data set [7] concerns Human immunodeficiency virus 1. Description: Effective concentration against PI-Resistant HIV strain (M4). It counts as functional, organism-based. As to conditions: for pEC50: Human immunodeficiency virus 1. The essentials:
as §1

Data set [8] can be described thus: Percentage of remaining compound after 30 min incubation in dog liver microsomes was determined as metabolic stability. It is filed as ADME, Canis lupus familiaris, Microsome. The following applies: read-out: Remaining compound. Put shortly: (§2)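 Compound incubated with rat, dog or human liver microsomes for 30 min at 37 °C. Residual parent compound in the reaction mixture was measured directly by LC-MS and expressed as % remaining.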
In general terms: Liver microsomes are a subcellular fraction often used to study metabolism.

The nature of data set [9]: Half-life in dog after 80 mg/kg oral administration. The following applies: in vivo. It counts as ADME, organism-based, Canis lupus familiaris. Set-up: dose 80 mg/kg, route oral. Put shortly:
(§3)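 Single oral dose of 80 mg/kg given to dogs as a PEG400 solution. Plasma exposure parameters are reported as the mean of four measurements, with the standard deviation in parentheses.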

The nature of data set [10]: Percentage of remaining compound after 30 min incubation in rat liver microsomes was determined as metabolic stability. It is filed as ADME, Microsome. The following applies: read-out: Remaining compound. Put shortly:
as §2

Data set [11] can be described thus: Area under concentration time curve value in dog after 80 mg/kg oral administration. It is filed as ADME, organism-based, Canis lupus familiaris. More on the design: dose 80 mg/kg, route oral. The following applies: in vivo. Put shortly: as §3
Data set [12] can be described thus: Maximum plasma concentration in dog after 80 mg/kg oral administration. It is filed as ADME, organism-based, Canis lupus familiaris. Set-up: dose 80 mg/kg, route oral. The essentials:
as §3

The nature of data set [13]: Percentage of remaining compound after 30 min incubation in human liver microsomes was determined as metabolic stability. It counts as ADME, Microsome. The following applies: read-out: Remaining compound. The essentials:
as §2

Data set [14] is described as follows: Time to reach maximum concentration in dog after 80 mg/kg oral administration. It counts as ADME, organism-based, Canis lupus familiaris. More on the design: dose 80 mg/kg, route oral. As to conditions: in vivo. Put shortly:
as §3

In general, pEC50 refers to the EC50 on a negative log10 scale, so that one unit is a factor of ten. High values mean a small EC50, low ones a large EC50. For the compound `CC(C)CN(C[C@@H](O)[C@H](Cc1ccccc1)NC(=O)O[C@H]1CO[C@H]2OCC[C@H]21)S(=O)(=O)c1ccc(I)cc1`, the pEC50 in data set [1] is 8.82; in [2], 7.48; in data set [3], 8.06; in data set [4] it was 8.39; in data set [5] it was 8.30; in data set [6], 7.86. The compound also had a pEC50 in data set [7] of 8.28.
`CC(C)CN(C[C@@H](O)[C@H](Cc1ccccc1)NC(=O)OC1COC2OCCC12)S(=O)(=O)c1ccccc1` (mixture of isomers): the pEC50 is 8.56 in data set [1]; 6.78 in data set [2]; 7.17 in data set [3]; 7.32 in data set [4]; 7.51 in data set [5]; 6.87 in data set [6]. This compound had a pEC50 in data set [7] of 7.38.
In general, half-life refers to the time needed for the level to fall by half in the phase considered. By Cmax is commonly meant the highest concentration seen after dosing. Usually Tmax stands for the time from dosing to the highest level. With `COc1ccc(S(=O)(=O)N(CC(C)C)C[C@@H](O)[C@H](Cc2ccccc2)NC(=O)O[C@H]2CO[C@H]3OCC[C@H]32)cc1`, the pEC50 in [1] was 9.23; in data set [2], 7.99; in data set [3], 8.35; in data set [4] it was 8.65; in [5], 8.54; in [6], 8.22. For the same compound, the pEC50 in data set [7] was 8.33. The amount remaining at 0.5 h came out at 11% in [8], 25% in data set [10] and 56% in [13]. The half-life in data set [9] is 1.47 h. For the same compound, the AUC last in [11] was 2700 ng·h/mL. This compound yielded a Cmax in data set [12] of 1180 ng/mL. For the same compound, the Tmax in data set [14] worked out at 0.6 h.
Take `CC(C)CN(C[C@@H](O)[C@H](Cc1ccccc1)NC(=O)O[C@H]1CO[C@H]2OCC[C@H]21)S(=O)(=O)c1ccc2c(c1)OCO2`: the pEC50 was 9.21 in data set [1]; 7.49 in [2]; 8.19 in data set [3]; 8.46 in [4]; 8.39 in data set [5]; 8.19 in [6]. In data set [7], this compound gave a pEC50 of 8.40. Besides, the fraction remaining at 0.5 h in data set [8] came out at 53%; in data set [10] it was 21%; in data set [13], 52%. Also, in data set [9], the half-life is 2.06 h. Further, in data set [11], the AUC last worked out at 18100 ng·h/mL. The same compound returned a peak concentration (Cmax) in data set [12] of 3780 ng/mL. Further, the Tmax in data set [14] came to 2.5 h.
For `CC(C)CN(C[C@@H](O)[C@H](Cc1ccccc1)NC(=O)O[C@H]1CO[C@H]2OCC[C@H]21)S(=O)(=O)c1ccc(N)cc1` (stereo in doubt; form 1), the “Log EC50” value in [1] was -7.36; in [3], -6.81; in data set [4] it was -6.76; in data set [5], -6.9; in [6], -6.72; in data set [7], -6.84.
In data set [1], `CC(C)CN(C[C@@H](O)[C@H](Cc1ccccc1)NC(=O)O[C@H]1CO[C@@H]2OCC[C@@H]21)S(=O)(=O)c1ccc(N)cc1` showed a pEC50 of 6.51.
Turning to `CC(C)CN(C[C@@H](O)[C@H](Cc1ccccc1)NC(=O)O[C@H]1CO[C@H]2OCC[C@H]21)S(=O)(=O)c1ccc(O)cc1`, the pEC50 in data set [1] is 8.20; in data set [2], 7.63; in [3] it was 8.06; in [4], 8.22; in data set [5] it was 8.21; in data set [6], 8.00. The pEC50 in [7] is 8.22.
As to `CC(C)CN(C[C@@H](O)[C@H](Cc1ccccc1)NC(=O)O[C@H]1CO[C@H]2OCC[C@H]21)S(=O)(=O)c1ccc([N+](=O)[O-])cc1`, the pEC50 in data set [1] is 8.61; in data set [2], 7.47; in data set [3] it was 7.67; in [4], 8.34; in data set [5], 7.34; in data set [6] it was 7.53. The compound also had a pEC50 in [7] of 7.66.
For the compound `CC(C)CN(C[C@@H](O)[C@H](Cc1ccccc1)NC(=O)O[C@@H]1CO[C@H]2OCC[C@H]21)S(=O)(=O)c1ccc(N)cc1`, the pEC50 is 6.62 in data set [1]; 6.12 in data set [2]; 6.01 in data set [3]; 6.32 in [4]; 5.65 in data set [6]; 5.95 in [7].
Consider `CC(C)CN(C[C@@H](O)[C@H](Cc1ccccc1)NC(=O)O[C@@H]1CO[C@@H]2OCC[C@@H]21)S(=O)(=O)c1ccc(N)cc1`, for which the pEC50 was 7.97 in data set [1]; 7.43 in [2]; 7.51 in data set [3]; 7.67 in [4]; 7.58 in [5]; 7.22 in [6]. Moreover, in data set [7], the pEC50 is 7.67.
Consider `CC(C)CN(C[C@@H](O)[C@H](Cc1ccccc1)NC(=O)O[C@H]1CO[C@H]2OCC[C@H]21)S(=O)(=O)c1ccc(C#N)cc1`, for which the pEC50 in [1] was 8.28; in [2], 6.94; in data set [3], 7.01; in data set [4], 7.40; in [5] it was 6.86; in data set [6], 6.81. In data set [7], this compound showed a pEC50 of 7.05.
For the compound `CC(=O)c1ccc(S(=O)(=O)N(CC(C)C)C[C@@H](O)[C@H](Cc2ccccc2)NC(=O)O[C@H]2CO[C@H]3OCC[C@H]32)cc1`, the negative-log EC50 (pEC50) in data set [1] was 8.71; in data set [2], 7.50; in data set [3] it was 7.86; in data set [4] it was 8.22; in data set [5], 7.93; in [6] it was 7.80.
With `CC(C)CN(C[C@@H](O)[C@H](Cc1ccccc1)NC(=O)O[C@H]1CO[C@H]2OCC[C@H]21)S(=O)(=O)c1cccc(N)c1`, the pEC50 in data set [1] is 8.36; in data set [2] it was 6.12; in data set [3], 7.37; in data set [4], 7.55; in data set [5], 7.58; in data set [6], 7.32. This compound showed a negative logarithm of the EC50 (pEC50) in [7] of 7.58.
For the compound `CC(C)CN(C[C@@H](O)[C@H](Cc1ccccc1)NC(=O)O[C@H]1CO[C@H]2OCC[C@H]21)S(=O)(=O)c1ccc(N)cc1` (stereo in doubt; form 2), the “Log EC50” value in data set [1] was -8.39; in data set [3] it was -8.29; in data set [4] it was -8.14; in data set [6], -8.14. Further, the negative-log EC50 (pEC50) in [2] was 8.29. The share remaining at 0.5 h came out at 80% in data set [8], 92% in data set [10] and 85% in data set [13]. In data set [9], this compound showed a half-life of 0.781 h. The compound further came in with an AUC last in data set [11] of 74100 ng·h/mL. Also, the highest concentration (Cmax) in data set [12] was 19100 ng/mL. For the same compound, in data set [14], the Tmax was found to be 1 h.
Turning to `CC(C)CN(C[C@@H](O)[C@H](Cc1ccccc1)NC(=O)O[C@H]1CCOC1)S(=O)(=O)c1ccc(N)cc1`, the pEC50 in data set [1] was 7.43; in data set [2] it was 6.13; in data set [3] it was 6.49; in data set [4], 6.71; in data set [5], 6.13; in [6] it was 6.69. The compound further showed a pEC50 in data set [7] of 6.77. Also, the amount remaining at 0.5 h in data set [8] came out at 81%; in data set [10] it was 83%; in data set [13] it was 116%.
In the case of `CC(C)CN(C[C@@H](O)[C@H](Cc1ccccc1)NC(=O)O[C@H]1CO[C@H]2OCC[C@H]21)S(=O)(=O)c1ccc(CN)cc1`, the pEC50 in data set [1] was 8.15; in [2] it was 8.12; in [3], 8.11; in data set [4], 8.22; in data set [5] it was 8.25; in data set [6], 7.80. This compound also had a pEC50 in [7] of 8.18.
For the compound `Cc1ccc(S(=O)(=O)N(CC(C)C)C[C@@H](O)[C@H](Cc2ccccc2)NC(=O)OC2COC3OCCC23)cc1` (mixture of isomers), the pEC50 is 8.28 in [1]; 6.89 in data set [2]; 7.22 in [3]; 7.45 in [4]; 7.39 in data set [5]; 6.97 in [6]. The pEC50 in data set [7] is 7.42.
In the case of `CC(C)(C)NC(=O)[C@@H]1CN(Cc2cccnc2)CCN1C[C@@H](O)C[C@@H](Cc1ccccc1)C(=O)N[C@H]1c2ccccc2C[C@H]1O`, the share remaining at 0.5 h was 85% in [8], 97% in data set [10] and 95% in [13].
